For one series, the system named is THP-1. Briefly: Cytotoxicity against human THP1 cells assessed as reduction in cell viability at 5 uM incubated for 18 hrs by MTT assay relative to control. The settings on record: thp-1, 18 h.
The species entered for series [1] is Homo sapiens. Nature of the series: Activation of IFNalpha signalling in human ISRE-bla-THP1 cells assessed as increase in type-1 IFN-alpha induced ISRE activity at 5 uM preincubated for 16 hrs followed by CCF4-AM substrate addition and measured after 3 hrs by FRET based assay relative to control. It counts as cell-based. In outline: (§1)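 ISRE-bla THP-1 cells, 5×10^4/well, in RPMI with 10% dialyzed FBS, 0.1 mM non-essential amino acids, 1 mM pyruvate and pen/strep. Cells are co-treated with IFN-α (final 100 U/mL) and compound: 5 μM single point or graded concentrations, 0.05% DMSO. After 16 h, CCF4-AM is added for 3 h at RT in the dark.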

Series [2] can be described thus: Activation of IFNalpha signalling in human ISRE-bla THP1 cells assessed as increase in type-1 IFN-alpha induced ISRE activity preincubated for 16 hrs followed by CCF4-AM substrate addition and measured after 3 hrs by FRET based assay. It counts as cell-based. The settings on record: THP-1. In outline: as §1
A short description of series [3]: Activation of LPS-induced NF-kappaB activity in human THP1-Blue-NF-kappaB cells assessed as increase in SEAP reporter activity incubated for 20 hrs by quanti-blue SEAP assay. In outline:
(§2)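 THP1-Blue NF-κB cells, 10^5/well, in RPMI with 10% FBS, pen/strep and Normocin. Compound (5 μM single point or graded concentrations, 0.05% DMSO) is added together with LPS; methods give final LPS 10 μg/mL, table footnote gives 10 ng/mL. Supernatant SEAP is read after 20 h by QuantiBlue colorimetry at 630 nm.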

The species entered for series [4] is Homo sapiens. Briefly: Activation of LPS-induced NF-kappaB activity in human THP1-Blue-NF-kappaB cells assessed as increase in SEAP reporter activity at 5 uM incubated for 20 hrs by quanti-blue SEAP assay relative to control. In outline:
as §2

For the next series, the species on record is Mus musculus. Briefly: Co-adjuvanticity in ovalbumin immunized C57BL/6 mouse assessed as increase in OVA-specific IgG titers in blood at 100 nmol co-immunized with adjuvant MPLA and ovalbumin antigen on day 0 and 21 and measured on day 21 by ELISA. It counts as functional, organism-based. In outline:
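C57BL/6 mice, 7–9 weeks old, n=8/group, immunized on days 0 and 21 with ovalbumin (20 μg/animal), MPLA (10 μg/animal) and compound (100 nmol/animal). Bled on day 21; OVA-specific IgG titers measured by ELISA.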

The nature of series [5]: Systemic toxicity in ovalbumin immunized C57BL/6 mouse assessed as behavioural changes at 50 nmol co-immunized with adjuvant MPLA and ovalbumin antigen on day 0 and 21. Conditions: in vivo. In outline: (§3)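 C57BL/6 mice, 7–9 weeks old, n=8/group, immunized intramuscularly (gastrocnemius) on days 0 and 21 with ovalbumin (20 μg/animal), MPLA (10 ng/animal) and compound (50 nmol/animal). Systemic toxicity monitored as behaviour change and weight loss.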

The nature of series [6]: Systemic toxicity in ovalbumin immunized C57BL/6 mouse assessed as body weight loss at 50 nmol co-immunized with adjuvant MPLA and ovalbumin antigen on day 0 and 21. The settings on record: in vivo. In outline: as §3
The nature of series [7]: Prodrug conversion in RPMI assay medium supplemented with 10% dialyzed FBS, 100 U/ml penicillin and 100 ug/ml streptomycin assessed as N-(4-chloro-2,5-dimethoxyphenyl)-4-ethoxybenzene-sulfonamide release. The settings on record: cattle. In kind it is ADME.
A short description of series [8]: Stability of the compound in DMSO. In kind it is physicochemical.

pEC50: −log10 of the molar value. The source made the active and inactive calls. The calls are words filed in the database; no cut-off is given here.

In the case of `CCOc1ccc(S(=O)(=O)N(CCCN)c2cc(OC)c(Cl)cc2OC)cc1.Cl`, the Activity with THP-1 stood at 71%; in the series listed under Homo sapiens [1], 182%; in the series filed under Homo sapiens [4], 189%. For the same compound, the pEC50 is 5.52 in series [2] and 5.48 in [3].
In the case of `CCOc1ccc(S(=O)(=O)N(C)c2cc(OC)c(Cl)cc2OC)cc1`, the Activity in the series with THP-1 is 74.5%; in the series listed under Homo sapiens [1], 215%; in [5] it was “Non-Toxic”; in series [6], “Non-Toxic”; in the series listed under Homo sapiens [4] it was 235%. Also, the result in the series filed under Mus musculus was Active. Besides, the pEC50 was 6.08 in series [2] and 6.16 in series [3].
With `CCOc1ccc(S(=O)(=O)N(C(C)=O)c2cc(OC)c(Cl)cc2OC)cc1`, the Activity is 72% with THP-1, 244% in the series listed under Homo sapiens [1] and 184% in the series listed under Homo sapiens [4]. Moreover, in series [7], the Drug metabolism entry was “Metabolite_Detected”. Moreover, in [8], the Stability entry is reported as “Stable”.
In the case of `COc1cc(NS(=O)(=O)c2ccc(CN)cc2)c(OC)cc1Cl`, the Activity in the series with THP-1 was determined as 97%; in the series filed under Homo sapiens [1] it was 111%; in the series filed under Homo sapiens [4] it was 103%.
The corresponding values for `C#CCCCN(c1cc(OC)c(Cl)cc1OC)S(=O)(=O)c1ccc(OCC)cc1` are 70.7%, 184% and 182%.
The corresponding values for `C#CCOc1ccc(S(=O)(=O)Nc2cc(OC)c(Cl)cc2OC)cc1` are 80.9%, 99% and 97%.
The corresponding values for `CCOc1ccc(S(=O)(=O)Nc2ccc(Cl)c(OC)c2)cc1` are 83.7%, 99% and 126%.
As to `C#CCN(c1cc(OC)c(Cl)cc1OC)S(=O)(=O)c1ccc(OCC)cc1`, the values for the Activity with THP-1, in the series filed under Homo sapiens [1] and in the series listed under Homo sapiens [4] were 72%, 213% and 232%, respectively.
For `CCOC(=O)CN(c1cc(OC)c(Cl)cc1OC)S(=O)(=O)c1ccc(OCC)cc1`, in that order: 81.4%, 184% and 202%.
`CCOc1ccc(S(=O)(=O)N(CCCNC(=O)OC(C)(C)C)c2cc(OC)c(Cl)cc2OC)cc1`: the Activity was 75.6% in the series on THP-1, 140% in the series filed under Homo sapiens [1] and 134% in the series listed under Homo sapiens [4].
Turning to `COc1cc(NS(=O)(=O)c2ccc(C(=O)O)cc2)c(OC)cc1Cl`, the Activity in the series with THP-1 was 98.2%; in the series listed under Homo sapiens [1], 104%; in the series listed under Homo sapiens [4], 89%.
The corresponding values for `COc1cccc(S(=O)(=O)Nc2cc(OC)c(Cl)cc2OC)c1` are 79.6%, 104% and 116%.
`CCCCCCCCCCCCN(c1cc(OC)c(Cl)cc1OC)S(=O)(=O)c1ccc(OCC)cc1`: the Activity was determined as 93% in the series on THP-1, 100% in the series filed under Homo sapiens [1] and 97% in the series listed under Homo sapiens [4].
As to `CCOc1ccc(S(=O)(=O)N(CCCO)c2cc(OC)c(Cl)cc2OC)cc1`, the Activity is 68.5% in the series with THP-1, 178% in the series filed under Homo sapiens [1] and 219% in the series listed under Homo sapiens [4].
With `COc1cc(NS(=O)(=O)c2ccccc2OC)c(OC)cc1Cl`, the Activity in the series on THP-1 turned out to be 92.1%; in the series filed under Homo sapiens [1] it was 101%; in the series listed under Homo sapiens [4] it was 96%.
Take `CCOc1ccc(S(=O)(=O)Nc2cc(OC)c(Cl)cc2OC)cc1`: the Activity in the series on THP-1 is 73.5%; in the series listed under Homo sapiens [1], 200%; in series [5] it was “Non-Toxic”; in series [6], “Non-Toxic”; in the series listed under Homo sapiens [4] it was 200%. Moreover, in the series listed under Mus musculus, the result was Active. Moreover, the pEC50 in series [2] was 6.18; in series [3], 6.22.
With `COc1cc(NS(=O)(=O)c2ccc(OC)c(Br)c2)c(OC)cc1Cl`, the Activity in the series with THP-1 came out at 85%; in the series filed under Homo sapiens [1], 101%; in the series filed under Homo sapiens [4], 87%.
Take `C#CCN(c1cc(OC)c(N=[N+]=[N-])cc1OC)S(=O)(=O)c1ccc(OCC)cc1`: the figures for the Activity in the series on THP-1, in the series listed under Homo sapiens [1] and in the series listed under Homo sapiens [4] were 73.4%, 182% and 217%, respectively.
For `CCNC(=O)CCCN(c1cc(OC)c(Cl)cc1OC)S(=O)(=O)c1ccc(OCC)cc1`, in that order: 78.2%, 137% and 206%.
With `CCOc1ccc(S(=O)(=O)N(CCCNC(=O)CCCC[C@H]2SC[C@H]3NC(=O)N[C@H]32)c2cc(OC)c(Cl)cc2OC)cc1`, the Activity in the series on THP-1 was determined as 69.6%; in the series filed under Homo sapiens [1], 175%; in the series listed under Homo sapiens [4], 195%.
The corresponding values for `CCCCCCN(c1cc(OC)c(Cl)cc1OC)S(=O)(=O)c1ccc(OCC)cc1` are 95.2%, 99% and 81%.
`COc1ccc(S(=O)(=O)Nc2cc(OC)c(Cl)cc2OC)cc1`: the figures for the Activity in the series with THP-1, in the series filed under Homo sapiens [1] and in the series filed under Homo sapiens [4] were 69.6%, 219% and 226%, respectively. In addition, the results for the pEC50 in series [2] and in series [3] were 5.85 and 5.73, respectively.
In the case of `CCCCCCCN(c1cc(OC)c(Cl)cc1OC)S(=O)(=O)c1ccc(OCC)cc1`, the Activity is 90.4% in the series on THP-1, 95% in the series listed under Homo sapiens [1] and 108% in the series filed under Homo sapiens [4].

Values taken from ChEMBL document CHEMBL4376827, “Structure-Activity Relationship Studies To Identify Affinity Probes in Bis-aryl Sulfonamides That Prolong Immune Stimuli” (J Med Chem, 2019).
